Measured values as given in ChEMBL document CHEMBL1121599, “Synthesis and analgesic activity of some 5-(4-hydroxyphenyl)-2-azabicyclo[3.2.1]octanes” (J Med Chem, 1980).

Tests used:
[1] = test system: Mus musculus; assay: Tested in vivo for the analgesic activity by measuring the inhibition of phenyl-p-quinone- induced writhing (PQW) in mice upon subcutaneous administration; 2.2-2.7; assay type: functional; settings: sc
How it was run: (§1)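 Compounds were given as racemic hydrobromide salts. The vehicle, also used as the control in both the tail-flick and the phenylquinone writhing tests, was distilled water with a few drops of Tween 80.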

[2] = molecular target: Opioid receptor (Rattus norvegicus, UniProt P33533+P34975+P33535); assay: Tested for In vitro binding constant for Opioid receptors by measuring the inhibition of stereospecific binding of [3H]naloxone in rat brain homogenates; assay type: tissue-based
[3] = test system: Mus musculus; assay: Tested in vivo for the analgesic activity by measuring the delay in response to noxious heat stimuli (D'Amour-Smith tail-flick method) in mice upon subcutaneous administration; assay type: functional; settings: sc; how it was run: as §1
[4] = test system: Mus musculus; assay: Tested in vivo for the analgesic activity by measuring the inhibition of phenyl-p-quinone- induced writhing (PQW) in mice upon subcutaneous administration; 2.6-3.4; assay type: functional; settings: sc; how it was run: as §1
[5] = species on record: Mus musculus; assay: animal or person; settings: sc
[6] = test system: Mus musculus; assay: Tested in vivo for the analgesic activity by measuring the inhibition of phenyl-p-quinone- induced writhing (PQW) in mice upon subcutaneous administration; 7.2-21.9; assay type: functional; settings: sc; how it was run: as §1
[7] = test system: Mus musculus; assay: Tested in vivo for the analgesic activity by measuring the delay in response to noxious heat stimuli (D'Amour-Smith tail-flick method) in mice upon subcutaneous administration; 7.4-24.4; assay type: functional; settings: sc; how it was run: as §1
[8] = test system: Mus musculus; assay: Tested in vivo for the analgesic activity by measuring the inhibition of phenyl-p-quinone- induced writhing (PQW) in mice upon subcutaneous administration; 2.1-2.9; assay type: functional; settings: sc; how it was run: as §1
[9] = test system: Mus musculus; assay: Tested in vivo for the analgesic activity by measuring the inhibition of phenyl-p-quinone- induced writhing (PQW) in mice upon subcutaneous administration; 0.20-0.36; assay type: functional; settings: sc; how it was run: as §1
[10] = test system: Mus musculus; assay: Tested in vivo for the analgesic activity by measuring the inhibition of phenyl-p-quinone- induced writhing (PQW) in mice upon subcutaneous administration; 3.2-4.4; assay type: functional; settings: sc; how it was run: as §1

Row | SMILES | IC50 [2] [nM] | ED50 [3] [mg/kg] | further results
1 | Oc1ccc(C23CCC(C2)N(CCc2ccccc2)CC3)cc1 (stereo not drawn) | 340 | > 25 | ED50 [1]: 2.5 mg/kg
2 | Oc1ccc(C23CCC(C2)N(CC2CC2)CC3)cc1 (stereo not drawn) | 2780 | > 25 | ED50 [4]: 3 mg/kg
3 | CN1CC[C@]23c4c5ccc(O)c4O[C@H]2[C@@H](O)C=C[C@H]3[C@H]1C5 [MORPHINE] |  |  | ED50 [5]: 0.68 mg/kg
4 | CN1CCC2(c3ccc(O)cc3)CCC1C2 (stereo not drawn) | 7290 | > 25 | ED50 [6]: 10.8 mg/kg
5 | CC(C)=CCN1CC[C@]2(C)c3cc(O)ccc3C[C@H]1[C@H]2C [(+)-PENTAZOCINE] |  |  | ED50 [7]: 14.6 mg/kg; ED50 [8]: 2.4 mg/kg
6 | O=C(CCCN1CCC2(c3ccc(O)cc3)CCC1C2)c1ccc(F)cc1 (stereo not drawn) | 268 | > 25 | ED50 [9]: 0.27 mg/kg
7 | CCCN1CCC2(c3ccc(O)cc3)CCC1C2 (stereo not drawn) | 6980 | > 25 | ED50 [10]: 3.7 mg/kg
